Results published in publication PMC4301071 (ACS Chemical Biology, 2014).
*1 amine or outer side, *2 acyl side, *3 side chain or, on linkers, in order; H or OH if unused. Where a SMILES comes first, the peptide text is derived from it. [ ]: non-standard residue; d: D form. The star is where a group is joined. X1 = CN(CCCC[C@H](N[*:1])C(=O)[*:2])CCCCN(O)C(=O)/C=C/C(=O)O; Biotin = O=C1N[C@H]2[C@H](CS[C@H]2CCCCC(=O)*)N1; Bpa = N[C@@H](Cc1ccc(C(=O)c2ccccc2)cc1)C(=O)O; PEG4 = NCCOCCOCCOCCOCCC(=O)O

Columns and labels:
JHDM1A [1] = molecular target: T1, JHDM1A (Homo sapiens, UniProt Q9Y2K7); experiment: Fluorescence polarization; assay type: binding
T1 sequence (Q9Y2K7 1-1162): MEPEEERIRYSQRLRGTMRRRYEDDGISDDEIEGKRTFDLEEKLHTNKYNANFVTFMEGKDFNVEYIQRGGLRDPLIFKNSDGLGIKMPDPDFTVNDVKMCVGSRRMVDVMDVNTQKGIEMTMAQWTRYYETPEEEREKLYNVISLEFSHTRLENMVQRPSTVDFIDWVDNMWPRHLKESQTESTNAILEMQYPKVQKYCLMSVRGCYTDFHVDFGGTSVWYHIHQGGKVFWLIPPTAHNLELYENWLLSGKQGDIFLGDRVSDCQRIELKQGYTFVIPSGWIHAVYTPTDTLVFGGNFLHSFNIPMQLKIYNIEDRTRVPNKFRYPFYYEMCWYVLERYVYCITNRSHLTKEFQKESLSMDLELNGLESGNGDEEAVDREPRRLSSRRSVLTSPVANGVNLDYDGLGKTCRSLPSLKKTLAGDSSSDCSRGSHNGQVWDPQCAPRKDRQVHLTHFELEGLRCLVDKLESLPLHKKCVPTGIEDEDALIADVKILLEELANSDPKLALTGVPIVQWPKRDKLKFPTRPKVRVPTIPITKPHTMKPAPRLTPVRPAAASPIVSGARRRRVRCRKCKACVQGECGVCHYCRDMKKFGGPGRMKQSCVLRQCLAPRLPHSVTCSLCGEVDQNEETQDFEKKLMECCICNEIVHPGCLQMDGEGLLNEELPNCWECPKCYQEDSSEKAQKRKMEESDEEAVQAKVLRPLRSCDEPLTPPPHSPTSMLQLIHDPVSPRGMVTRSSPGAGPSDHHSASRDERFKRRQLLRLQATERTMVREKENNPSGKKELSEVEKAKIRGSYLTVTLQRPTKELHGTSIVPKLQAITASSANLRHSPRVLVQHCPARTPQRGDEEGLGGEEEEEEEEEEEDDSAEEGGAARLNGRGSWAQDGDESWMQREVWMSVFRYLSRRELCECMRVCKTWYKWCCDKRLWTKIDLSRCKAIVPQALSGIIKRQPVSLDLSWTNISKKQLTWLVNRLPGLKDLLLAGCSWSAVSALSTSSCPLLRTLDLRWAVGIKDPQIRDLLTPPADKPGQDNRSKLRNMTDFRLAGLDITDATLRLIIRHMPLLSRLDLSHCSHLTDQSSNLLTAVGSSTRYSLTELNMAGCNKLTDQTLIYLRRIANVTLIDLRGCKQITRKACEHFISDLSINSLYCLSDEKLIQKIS

JHDM1A [2] = molecular target: T1, JHDM1A; experiment: Affinity pulldown of purified JHDM1A in the presence of HeLa histone proteins; assay type: binding; details: in the absence of UV irradiation
Procedure, shortened: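 Acid-extracted HeLa histones were prepared by Triton lysis, then 0.2 N HCl overnight at 4 °C, then lyophilisation. Biotinylated peptide probe (20 μM) was loaded onto streptavidin magnetic beads for 30 min at 4 °C. Recombinant JHDM1A (5 μM) and equal amounts of histones were then added in 25 mM Tris, 100 mM NaCl, 5 μM NiCl2, pH 7.5, for 4 h at 4 °C. The 350 nm, 20 min UV step was omitted. Beads were washed in HEPES/1 M NaCl/1% Triton, then water.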

JMJD1C/KDM3C = JMJD1C/KDM3C (Homo sapiens, UniProt Q15652); experiment: Affinity pulldown from HeLa nuclear lysate, spectral count of JMJD1C/KDM3C; assay type: binding; details: HeLa nuclear extract
Chain of JMJD1C/KDM3C (Q15652 whole entry): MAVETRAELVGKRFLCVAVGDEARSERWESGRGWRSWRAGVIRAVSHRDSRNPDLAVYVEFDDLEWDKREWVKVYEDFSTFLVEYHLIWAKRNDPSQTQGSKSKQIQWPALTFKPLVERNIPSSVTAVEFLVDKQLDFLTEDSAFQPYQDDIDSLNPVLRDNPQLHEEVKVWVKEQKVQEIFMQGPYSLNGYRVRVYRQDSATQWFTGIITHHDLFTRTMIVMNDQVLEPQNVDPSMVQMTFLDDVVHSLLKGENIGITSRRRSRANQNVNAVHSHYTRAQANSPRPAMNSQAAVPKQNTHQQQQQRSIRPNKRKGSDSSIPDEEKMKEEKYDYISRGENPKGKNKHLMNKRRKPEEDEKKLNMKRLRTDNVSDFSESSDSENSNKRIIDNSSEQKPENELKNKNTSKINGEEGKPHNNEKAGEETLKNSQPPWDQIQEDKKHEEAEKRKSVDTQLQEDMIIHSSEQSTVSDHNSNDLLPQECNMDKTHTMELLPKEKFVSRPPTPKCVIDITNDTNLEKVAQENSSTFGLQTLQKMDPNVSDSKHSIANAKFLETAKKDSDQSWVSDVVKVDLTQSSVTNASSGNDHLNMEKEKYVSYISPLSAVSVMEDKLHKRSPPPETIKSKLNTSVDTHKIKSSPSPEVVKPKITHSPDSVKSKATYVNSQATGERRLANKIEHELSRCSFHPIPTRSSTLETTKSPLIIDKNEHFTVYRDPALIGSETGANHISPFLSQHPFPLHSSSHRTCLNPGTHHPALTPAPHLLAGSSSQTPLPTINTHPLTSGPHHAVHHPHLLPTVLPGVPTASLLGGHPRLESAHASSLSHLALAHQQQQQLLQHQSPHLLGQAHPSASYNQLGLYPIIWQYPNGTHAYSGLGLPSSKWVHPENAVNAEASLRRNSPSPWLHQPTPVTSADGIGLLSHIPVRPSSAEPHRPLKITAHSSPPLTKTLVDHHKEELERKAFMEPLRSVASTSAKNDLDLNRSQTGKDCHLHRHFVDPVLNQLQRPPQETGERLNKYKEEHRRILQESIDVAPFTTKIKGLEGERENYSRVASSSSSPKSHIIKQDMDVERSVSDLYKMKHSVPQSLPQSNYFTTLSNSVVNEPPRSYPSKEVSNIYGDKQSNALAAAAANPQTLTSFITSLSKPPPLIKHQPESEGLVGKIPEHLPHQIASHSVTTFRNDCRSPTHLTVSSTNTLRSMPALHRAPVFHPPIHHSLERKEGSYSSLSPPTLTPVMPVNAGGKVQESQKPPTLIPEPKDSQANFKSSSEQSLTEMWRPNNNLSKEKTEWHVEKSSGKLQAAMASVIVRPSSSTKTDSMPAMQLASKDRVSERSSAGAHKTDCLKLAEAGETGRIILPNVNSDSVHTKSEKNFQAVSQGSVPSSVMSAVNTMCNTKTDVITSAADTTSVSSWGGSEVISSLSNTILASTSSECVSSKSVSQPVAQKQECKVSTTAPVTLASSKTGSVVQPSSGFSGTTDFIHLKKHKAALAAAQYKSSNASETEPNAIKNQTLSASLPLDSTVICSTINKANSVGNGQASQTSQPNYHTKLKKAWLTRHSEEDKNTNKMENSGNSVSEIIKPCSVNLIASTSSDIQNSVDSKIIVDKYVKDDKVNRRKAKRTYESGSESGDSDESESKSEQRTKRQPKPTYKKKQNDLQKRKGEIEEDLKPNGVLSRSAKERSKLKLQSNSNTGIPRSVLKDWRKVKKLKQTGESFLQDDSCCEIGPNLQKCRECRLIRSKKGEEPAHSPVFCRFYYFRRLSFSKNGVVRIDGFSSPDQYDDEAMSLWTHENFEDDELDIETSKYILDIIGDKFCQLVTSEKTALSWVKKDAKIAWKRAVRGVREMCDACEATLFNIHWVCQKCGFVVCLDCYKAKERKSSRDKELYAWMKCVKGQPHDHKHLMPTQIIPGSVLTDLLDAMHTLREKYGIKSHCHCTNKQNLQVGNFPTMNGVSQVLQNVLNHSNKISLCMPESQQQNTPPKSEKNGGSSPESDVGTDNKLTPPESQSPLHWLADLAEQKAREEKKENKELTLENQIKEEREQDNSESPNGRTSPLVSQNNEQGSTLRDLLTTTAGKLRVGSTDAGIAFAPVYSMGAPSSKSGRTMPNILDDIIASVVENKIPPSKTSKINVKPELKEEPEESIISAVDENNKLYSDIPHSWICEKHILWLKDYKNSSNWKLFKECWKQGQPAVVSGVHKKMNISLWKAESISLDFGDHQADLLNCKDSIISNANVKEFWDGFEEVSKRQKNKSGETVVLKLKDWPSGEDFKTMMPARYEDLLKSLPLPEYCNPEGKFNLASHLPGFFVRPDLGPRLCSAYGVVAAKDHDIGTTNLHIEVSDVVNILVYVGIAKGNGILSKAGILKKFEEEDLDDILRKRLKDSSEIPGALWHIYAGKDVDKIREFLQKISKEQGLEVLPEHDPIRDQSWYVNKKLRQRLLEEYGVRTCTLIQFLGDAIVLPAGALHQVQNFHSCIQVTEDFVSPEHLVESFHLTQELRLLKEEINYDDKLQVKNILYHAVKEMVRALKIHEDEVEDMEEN
Procedure, shortened: (§1)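 HeLa cells were grown in DMEM with 10% FCS and 1% penicillin/streptomycin at 37 °C, 5% CO2. Nuclei were prepared by hypotonic swelling and douncing, extracted in 0.4 M NaCl/20% glycerol buffer, and dialysed into 20 mM HEPES, 100 mM KCl, 2 mM MgCl2, pH 7.9. Streptavidin bead pulldowns used 2 mL lysate, and a no-probe control was included. Bead-bound material was washed, reduced with 4 mM DTT, alkylated with 14 mM iodoacetamide, trypsin-digested on the beads overnight at 37 °C, and run on nanoLC-LTQ/Orbitrap. Searches used human UniProt at 1% FDR, with spectral-count quantification.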

JMJD2A/KDM4A [3] = molecular target: T2, JMJD2A/KDM4A (Homo sapiens, UniProt O75164); experiment: Affinity pulldown from HeLa nuclear lysate, spectral count of JMJD2A/KDM4A; assay type: binding; details: HeLa nuclear extract, 20 μM probe 6
T2 sequence (O75164 2-1064): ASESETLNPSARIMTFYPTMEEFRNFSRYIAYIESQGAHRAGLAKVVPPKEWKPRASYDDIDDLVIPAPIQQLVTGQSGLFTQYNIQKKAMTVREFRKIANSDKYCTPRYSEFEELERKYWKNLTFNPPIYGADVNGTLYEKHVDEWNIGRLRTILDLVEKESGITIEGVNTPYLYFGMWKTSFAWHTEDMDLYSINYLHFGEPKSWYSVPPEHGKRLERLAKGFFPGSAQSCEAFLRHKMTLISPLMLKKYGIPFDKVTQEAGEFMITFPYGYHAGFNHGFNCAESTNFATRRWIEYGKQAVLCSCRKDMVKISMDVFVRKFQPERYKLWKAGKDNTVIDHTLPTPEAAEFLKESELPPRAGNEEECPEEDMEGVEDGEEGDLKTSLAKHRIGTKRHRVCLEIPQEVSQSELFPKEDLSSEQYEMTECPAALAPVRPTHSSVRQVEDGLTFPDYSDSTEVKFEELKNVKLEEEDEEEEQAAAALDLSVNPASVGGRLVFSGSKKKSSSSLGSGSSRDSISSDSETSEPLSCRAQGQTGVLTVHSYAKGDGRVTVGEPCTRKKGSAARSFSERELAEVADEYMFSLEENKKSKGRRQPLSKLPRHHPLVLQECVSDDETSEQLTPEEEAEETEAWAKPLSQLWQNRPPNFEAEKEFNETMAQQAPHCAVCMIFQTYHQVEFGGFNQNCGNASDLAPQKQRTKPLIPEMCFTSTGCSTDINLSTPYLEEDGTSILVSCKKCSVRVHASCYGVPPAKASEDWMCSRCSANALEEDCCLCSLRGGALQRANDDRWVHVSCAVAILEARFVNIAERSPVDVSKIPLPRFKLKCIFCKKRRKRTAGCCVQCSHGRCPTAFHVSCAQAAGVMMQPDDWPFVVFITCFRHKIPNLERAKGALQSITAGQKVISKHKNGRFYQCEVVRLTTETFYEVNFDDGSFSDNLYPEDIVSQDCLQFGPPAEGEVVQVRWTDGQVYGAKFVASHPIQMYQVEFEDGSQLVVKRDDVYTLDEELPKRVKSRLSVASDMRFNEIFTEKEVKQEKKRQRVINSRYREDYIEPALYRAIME

JMJD2A/KDM4A [4] = experiment: as above; assay type: binding, human; details: HeLa nuclear extract, 20 μM probe 6, recombinant KDM4A spiked in at 25 nM
PHF8/KDM7A = PHF8/KDM7A (Homo sapiens, UniProt Q9UPP1); experiment: Affinity pulldown from HeLa nuclear lysate, spectral count of PHF8/KDM7A; assay type: binding; details: HeLa nuclear extract
Procedure, shortened: as §1

CHD8 = CHD8 (Homo sapiens, UniProt Q9HCK8); experiment: Affinity pulldown from HeLa nuclear lysate, spectral count of CHD8; assay type: binding; details: HeLa nuclear extract
Chain of CHD8 (Q9HCK8 whole entry): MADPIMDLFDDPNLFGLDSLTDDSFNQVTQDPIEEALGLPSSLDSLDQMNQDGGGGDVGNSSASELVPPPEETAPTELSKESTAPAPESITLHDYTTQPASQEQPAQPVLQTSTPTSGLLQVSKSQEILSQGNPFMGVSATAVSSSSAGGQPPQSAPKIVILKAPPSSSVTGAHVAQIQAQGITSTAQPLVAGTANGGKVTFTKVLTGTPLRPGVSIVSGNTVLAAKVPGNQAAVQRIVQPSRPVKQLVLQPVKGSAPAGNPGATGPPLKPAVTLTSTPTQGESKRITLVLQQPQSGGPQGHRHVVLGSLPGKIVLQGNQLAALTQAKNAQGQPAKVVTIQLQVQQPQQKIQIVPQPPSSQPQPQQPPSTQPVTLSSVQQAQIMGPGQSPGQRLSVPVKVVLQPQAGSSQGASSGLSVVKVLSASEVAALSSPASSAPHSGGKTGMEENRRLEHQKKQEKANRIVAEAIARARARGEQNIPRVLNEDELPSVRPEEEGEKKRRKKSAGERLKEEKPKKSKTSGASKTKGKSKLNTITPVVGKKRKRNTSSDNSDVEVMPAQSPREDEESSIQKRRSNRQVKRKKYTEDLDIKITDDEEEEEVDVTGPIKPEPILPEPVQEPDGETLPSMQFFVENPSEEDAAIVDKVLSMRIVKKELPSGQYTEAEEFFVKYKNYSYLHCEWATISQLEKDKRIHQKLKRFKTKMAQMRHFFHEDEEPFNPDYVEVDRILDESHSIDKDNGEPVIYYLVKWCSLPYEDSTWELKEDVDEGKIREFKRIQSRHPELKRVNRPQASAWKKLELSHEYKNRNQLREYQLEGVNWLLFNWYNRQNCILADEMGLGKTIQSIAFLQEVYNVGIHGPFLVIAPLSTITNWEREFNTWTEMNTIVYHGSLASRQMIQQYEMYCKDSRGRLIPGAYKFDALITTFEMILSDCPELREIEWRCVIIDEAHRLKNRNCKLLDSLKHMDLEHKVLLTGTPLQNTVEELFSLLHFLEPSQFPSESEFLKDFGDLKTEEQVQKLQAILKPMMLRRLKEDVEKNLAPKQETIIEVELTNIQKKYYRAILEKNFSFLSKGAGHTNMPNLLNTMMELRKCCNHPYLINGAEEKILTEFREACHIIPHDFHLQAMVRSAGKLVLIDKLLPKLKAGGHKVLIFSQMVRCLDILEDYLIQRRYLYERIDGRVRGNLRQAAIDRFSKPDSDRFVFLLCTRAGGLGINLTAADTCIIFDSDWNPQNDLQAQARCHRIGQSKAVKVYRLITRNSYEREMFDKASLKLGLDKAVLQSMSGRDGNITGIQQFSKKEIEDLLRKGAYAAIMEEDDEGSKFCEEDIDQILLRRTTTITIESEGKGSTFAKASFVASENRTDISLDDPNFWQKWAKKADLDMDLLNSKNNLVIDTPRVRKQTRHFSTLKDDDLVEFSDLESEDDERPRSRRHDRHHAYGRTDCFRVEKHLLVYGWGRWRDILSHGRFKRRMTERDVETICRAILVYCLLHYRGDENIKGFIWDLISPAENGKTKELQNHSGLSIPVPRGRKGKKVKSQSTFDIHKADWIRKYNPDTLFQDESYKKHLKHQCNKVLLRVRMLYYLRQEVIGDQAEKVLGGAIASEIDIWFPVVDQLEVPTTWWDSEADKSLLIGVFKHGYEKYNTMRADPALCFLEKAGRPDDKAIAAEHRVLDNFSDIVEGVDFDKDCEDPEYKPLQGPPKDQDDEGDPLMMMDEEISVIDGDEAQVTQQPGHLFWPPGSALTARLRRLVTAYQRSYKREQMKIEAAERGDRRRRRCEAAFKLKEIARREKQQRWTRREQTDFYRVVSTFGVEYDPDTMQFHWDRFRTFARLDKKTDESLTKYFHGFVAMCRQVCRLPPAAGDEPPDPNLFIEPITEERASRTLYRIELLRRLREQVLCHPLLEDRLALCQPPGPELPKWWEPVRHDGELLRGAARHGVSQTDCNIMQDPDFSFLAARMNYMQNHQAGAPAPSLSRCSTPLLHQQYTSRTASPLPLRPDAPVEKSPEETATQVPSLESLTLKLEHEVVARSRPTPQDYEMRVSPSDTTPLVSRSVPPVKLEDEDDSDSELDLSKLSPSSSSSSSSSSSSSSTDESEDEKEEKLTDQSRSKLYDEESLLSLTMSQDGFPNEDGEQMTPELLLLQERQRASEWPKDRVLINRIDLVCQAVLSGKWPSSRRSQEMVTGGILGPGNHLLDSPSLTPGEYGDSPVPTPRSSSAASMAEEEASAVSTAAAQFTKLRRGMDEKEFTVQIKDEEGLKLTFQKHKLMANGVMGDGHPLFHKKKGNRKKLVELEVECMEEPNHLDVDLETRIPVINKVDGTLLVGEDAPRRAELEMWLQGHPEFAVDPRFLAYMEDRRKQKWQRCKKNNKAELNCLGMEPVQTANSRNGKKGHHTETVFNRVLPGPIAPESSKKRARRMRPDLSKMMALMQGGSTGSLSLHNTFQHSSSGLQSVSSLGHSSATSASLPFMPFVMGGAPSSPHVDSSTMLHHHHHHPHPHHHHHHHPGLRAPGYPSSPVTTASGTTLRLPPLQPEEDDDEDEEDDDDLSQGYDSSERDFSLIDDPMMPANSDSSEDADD
Procedure, shortened: as §1

CHD7 = CHD7 (Homo sapiens, UniProt Q9P2D1); experiment: Affinity pulldown from HeLa nuclear lysate, spectral count of CHD7; assay type: binding; details: HeLa nuclear extract
Procedure, shortened: as §1

HDAC1/2 = experiment: Affinity pulldown from HeLa nuclear lysate, spectral count of HDAC1/2; assay type: binding, human; details: HeLa nuclear extract
Procedure, shortened: as §1

[5] = 20 μM probe 6, recombinant KDM4A spiked in at 25 nM

Structure (SMILES): CC(C)[C@H](NC(=O)CNC(=O)CNC(=O)[C@@H](NC(=O)[C@H](Cc1ccc(C(=O)c2ccccc2)cc1)NC(=O)CCOCCOCCOCCOCCNC(=O)CCCC[C@@H]1SC[C@@H]2NC(=O)N[C@@H]21)[C@@H](C)O)C(=O)N[C@@H](CCCCN(C)CCCCN(O)C(=O)/C=C/C(=O)O)C(=O)N[C@@H](CCCCN)C(=O)N1CCC[C@H]1C(=O)N[C@@H](Cc1c[nH]cn1)C(=O)N[C@@H](CCCNC(=N)N)C(N)=O [probe 6] ({Biotin-PEG4}-[Bpa]TGGV[X1]KPHR-NH2)
- fold increased affinity compared to nonfunctionalized native H3K36me2 histone 20mer peptide (JHDM1A [1]): ~2 fold
- pulldown of JHDM1A (JHDM1A [2]): complete absence of JHDM1A
- spectral count, endogenous (JMJD1C/KDM3C; 20 μM probe 6): 6
- spectral count, spiked-in (JMJD1C/KDM3C; [5]): 3
- spectral count, endogenous (JMJD2A/KDM4A [3]): 0
- spectral count, spiked-in (JMJD2A/KDM4A [4]): 5
- spectral count, endogenous (PHF8/KDM7A; 20 μM probe 6): 1
- spectral count, spiked-in (PHF8/KDM7A; [5]): 1
- spectral count, endogenous (CHD8; 20 μM probe 6): 2
- spectral count, spiked-in (CHD8; [5]): 3
- spectral count, endogenous (CHD7; 20 μM probe 6): 5
- spectral count, spiked-in (CHD7; [5]): 1
- spectral count, endogenous (HDAC1/2; 20 μM probe 6): 8
- spectral count, spiked-in (HDAC1/2; [5]): 3
